From PubChem BioAssay
UBC13 polyUb – human UBC13 polyubiquitination inhibition; P61088; UBC13 polyubiquitin chain formation, TR-FRET; inhibition, % at 20 µM; 0.47% of 330,000 active; AID 485273; in the data active = inhibition above about 45%, passing the limit was not always enough
Rin1 Abl inh – inhibitors of human Rin1-Abl protein interaction; TR-FRET Rin1/Abl binding, biochemical; inhibition, % at 7.35 µM; 0.4% of 360,000 active; AID 588664; in the data active = inhibition above about 5%, passing the limit was not always enough
SUMO HTRF inh – blocks human SUMOylation mediated by UBC9 | P63279 | HTRF SUMOylation assay, SAE1/SAE2 + UBC9, in vitro | inhibition, % at 35 µM | 0.36% of 290,000 active | AID 2006; in the data active = inhibition above about 50%, passing the limit was not always enough
ALR inh – inhibitors of human sulfhydryl oxidase ALR; inhibition, % (test concentration not listed); purified ALR, DTT oxidation, H2O2 HRP-luminol luminescence; P55789; 3.8% of 290,000 active;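 active = mean replicate inhibition above about 79%, with every replicate also reaching it, limit read from the data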
RBBP9 inhibitor – inhibitors of human serine hydrolase RBBP9 | 0.2% of 220,000 active | recombinant RBBP9, FP-Rh probe fluorescence polarization | inhibition, % at 7.94 µM | O75884;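 active = inhibition above the campaign mean of all tested compounds plus 3 SD, cut at about 14% in these data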;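 also: plate controls were DMSO wells with RBBP9 for no effect and wells lacking RBBP9 protein for full effect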
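System: RBBP9 protein / Quantity: 2.5 µM RBBP9 dispensing solution, before mixing / Also added: Serine-hydrolase probe FP-Rh, 375 nM pre-mixing / Dosing: 7.94 µM single dose, 0.794% DMSO / Timing: enzyme-compound preincubation 30 min, then probe labeling 45 min, 25 °C / Signal: FP readout at 525/598 nm / Controls: DMSO-treated enzyme wells and wells lacking RBBP9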
PREPL inh – inhibitors of human prolyl oligopeptidase-like enzyme PREPL; Q4J6C6; AID 2751; 0.68% of 320,000 active; inhibition, % at 5.96 µM; recombinant PREPL, fluorescence polarization activity-based probe; in the data active = inhibition above about 43%;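 also: 0% = enzyme with DMSO and 100% = wells lacking enzyme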
Starred values were filed as active, the others as inactive; · = not tested or not shown. Hits are enriched below; roughly 4.3% of the tested compounds scored in any of these assays.

SMILES	UBC13 polyUb	Rin1 Abl inh	SUMO HTRF inh	ALR inh	RBBP9 inhibitor	PREPL inh
CC(C)Oc1cccc(C(=O)NC(=S)Nc2ccccc2)c1	8	2	9	-9	0	6
Cn1cnc2cc(NCc3ccc(Cl)cc3)ccc21	4	-1	18	94*	·	28
c1ccc2c(CSCCc3ccncc3)cccc2c1	9	-1	4	100*	-15	24
CC(C)CCN1CCC(CN2C(=O)C(=O)NC[C@@H]2CC(C)C)CC1	·	3	·	·	·	·
O=[N+]([O-])c1cccnc1S(=O)(=O)c1ccccc1	3	1	2	6	·	11
OC(COC(c1ccccc1)c1ccccc1)CN1CCOCC1 (stereo unspecified)	-29	0	4	-3	-2	7
COc1ccc(CSC(=N)N)cc1[N+](=O)[O-]	-1	1	17	·	8	-6
COc1ccc(S(=O)(=O)Nc2ccc(S(=O)(=O)N3CCCCC3)cc2)cc1	-19	0	-8	97*	-7	-3
Cc1ccc(S(=O)(=O)Cc2ccc(C(=O)N3CCN(Cc4ccccc4)CC3)o2)cc1	-1	4	15	94*	-3	15
O=c1cc(Cn2ccnc2)c2cc(O)ccc2o1	-2	1	10	-18	·	·
Cc1occc1C(=O)NCCCCc1ccccc1	4	2	0	98*	3	4
Cc1c(C(=O)/C=C/N(C)C)nnn1-c1ccc(Cl)cc1C#N	-5	-2	19	-1	-8	-11
NC(=S)N/N=C/c1c[nH]c2ccc(OCc3ccccc3)cc12	0	-2	8	99*	·	24
O=C(NN=Cc1ccc([N+](=O)[O-])cc1)c1ccncc1	·	-2	·	·	·	·
COc1cc(C(=S)N2CCC(C)CC2)ccc1O	-5	-4	-9	90*	-7	3
COc1ccc(NC2c3ccccc3C(=O)N2c2cccnc2)cc1 (stereo unspecified)	-7	0	16	88*	-8	2
Cc1ccc(-c2nc(CS(=O)CC(=O)NC3CCC(C)CC3)c(C)o2)cc1 (stereo unspecified)	0	2	15	99*	-7	14
COc1cc(C(=S)N2CCC(C(N)=O)CC2)ccc1O	5	4	1	66	-2	-1
Cc1ccc(C(CC(=O)c2ccco2)SCCO)cc1 (stereo unspecified)	-6	1	15	2	3	-10
COc1ccc(-c2cc(C(=O)NC(C)c3ccccn3)c3ccccc3n2)cc1OC (stereo unspecified)	15	0	·	2	·	-1
CN(C)c1ccc(NC(=O)CCCCCn2nnc3ccccc3c2=O)cc1	-2	3	7	99*	·	-2
O=C(Nc1ccccc1C(=O)O)c1cccc(C(=O)Nc2ccccc2C(=O)O)c1	-13	1	3	5	·	5
O=C(CCc1ccccc1)N1CCN(Cc2ccc(F)cc2Cl)CC1	-1	0	12	-9	·	21
O=C(CNCc1cccs1)Nc1ccc(S(=O)(=O)N2CCCCC2)cc1	-2	6	5	-6	-3	3
CN(C)c1ccc(NC(=O)c2sc(SCC(=O)Nc3nccs3)nc2N)cc1	3	-7	-16	12	7	31
SMILES	UBC13 polyUb	Rin1 Abl inh	SUMO HTRF inh	ALR inh	RBBP9 inhibitor	PREPL inh
CCn1cc(Br)c(C(=O)Nc2cccc(SC)c2)n1	3	0	1	99*	-11	0
Cc1cs/c(=N\N=C2CCCCC2)n1Cc1ccco1	0	1	-10	96*	-9	4
C=C(C)CN(CC)C(=O)CN1C(=O)NC(C)(c2ccc3ccccc3c2)C1=O (stereo unspecified)	4	1	2	-25	·	10
Cc1n[nH]c(=O)nc1Nc1ccc(O)cc1	1	2	1	89*	-1	16
CCOC(=O)C1CCCN(C(=O)c2ccc3ncsc3c2)C1 (stereo unspecified)	4	1	·	96*	·	0
CN(C)C=Nc1ccc([N+](=O)[O-])c2ccccc12	·	-4	·	·	·	·
CCOC(=O)C1CC(c2ccccc2)=NN1c1ccccc1 (stereo unspecified)	·	3	·	·	·	·
CN1CCCC(CN2c3ccccc3Sc3ccccc32)C1 (stereo unspecified)	38	-1	-11	99*	·	35
CC(=O)c1c[nH]c(C(=O)NCc2cccc(C(F)(F)F)c2)c1	2	0	-18	-4	·	3
O=C(NC1CCCC1)c1ccc2c(c1)N(Cc1ccccc1)CCS2	38	-10	4	17	·	19
Cc1oc(-c2ccccc2)nc1CSc1nc2c(c(=O)[nH]1)CCC2	-9	0	21	·	-1	6
Nc1ccc(Nc2nc(-c3ccncc3)cs2)cc1	2	-7	-9	39	-3	44*
OCC[C@H]1C[C@@H](O)[C@H](O)[C@]2(Cc3ccccc3CO2)O1	-6	0	·	-3	·	14
